Results: paper PMC3480690 (The Open Medicinal Chemistry Journal, 2012)

Tested on: MCF-7 cells
Assay: MTT assay, cytotoxicity on MCF-7 cells
Format: cell-based
Details: Homo sapiens, MCF7, 24 h, read-out: MTT assay IC50
In short: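 Human breast cancer MCF-7 cells grown in DMEM with 10% FBS, penicillin and streptomycin at 37°C, 5% CO2. 10000 cells per well were seeded, cultured overnight, then exposed to test compound (1-200 µM) for 24 h. MTT at 0.5 mg/ml final was added for 3 h at 37°C. Formazan was dissolved in DMSO and read at 545 nm (630 nm reference). IC50 was taken from concentration-growth inhibition curves.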

SMILES: Cc1ccc(-c2cc(C(F)(F)F)nn2-c2ccc(S(N)(=O)=O)cc2)cc1 [Celecoxib]
- IC50: 87.7 µM
